Experimental data taken from ChEMBL document CHEMBL1799988, “Novel chalcone derivatives as potent Nrf2 activators in mice and human lung epithelial cells” (J Med Chem, 2011).
Active and inactive are the calls of the source. No cut-off for these calls is given here.

What was measured:
[1] = molecular target: T1, Nuclear factor erythroid 2-related factor 2 (Homo sapiens) (UniProt Q16236); assay: Induction of Nrf2-mediated NQO1 gene expression in human BEAS2B cells at 10 uM after 16 hrs by RT-PCR analysis relative to untreated control; format: functional, cell-based
T1 sequence (whole entry): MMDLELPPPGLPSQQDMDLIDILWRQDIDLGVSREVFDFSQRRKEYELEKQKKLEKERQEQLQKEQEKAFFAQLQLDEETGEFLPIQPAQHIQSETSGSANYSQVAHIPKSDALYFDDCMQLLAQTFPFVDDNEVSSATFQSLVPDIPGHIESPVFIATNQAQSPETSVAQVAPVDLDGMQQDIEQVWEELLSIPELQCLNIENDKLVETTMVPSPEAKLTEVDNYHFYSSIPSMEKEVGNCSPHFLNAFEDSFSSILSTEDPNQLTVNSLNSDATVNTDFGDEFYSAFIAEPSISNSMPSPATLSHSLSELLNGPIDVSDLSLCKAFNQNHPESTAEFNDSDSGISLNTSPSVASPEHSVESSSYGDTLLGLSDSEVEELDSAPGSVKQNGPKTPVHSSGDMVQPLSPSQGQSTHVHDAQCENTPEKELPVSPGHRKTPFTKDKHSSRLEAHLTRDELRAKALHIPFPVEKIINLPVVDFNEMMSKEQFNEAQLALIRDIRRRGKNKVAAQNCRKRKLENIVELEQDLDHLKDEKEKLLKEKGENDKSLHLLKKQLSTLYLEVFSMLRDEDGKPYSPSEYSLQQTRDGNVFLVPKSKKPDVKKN
Outline: (§1)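 Beas-2B cells (DMEM:F12, 10% FBS) plated 24 h, then exposed to 10 µM compound in DMSO (final ≤0.1%) for 16 h; sulforaphane as positive control. Total RNA extracted, reverse transcribed with random hexamers, GCLM and NQO1 mRNA quantified by TaqMan qRT-PCR, fold change vs DMSO. Representative of 3 independent experiments, quadruplicate wells.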

[2] = molecular target: T1, Nuclear factor erythroid 2-related factor 2 (Homo sapiens); assay: Induction of Nrf2-mediated GCLM gene expression in human BEAS2B cells at 10 uM after 16 hrs by RT-PCR analysis relative to untreated control; format: functional, cell-based; outline: as §1
[3] = Cytotoxicity against human BEAS2B cells assessed as cell viability after 24 hrs by MTT assay; format: cell-based, BEAS-2B; parameters: concentration or dose not given beside the values; conditions: read-out: Activity
Outline: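 Beas-2B cells treated with compound or DMSO vehicle (0.1%) for 24 h; MTT (5 mg/ml in serum-free medium) added for the last 4 h, formazan dissolved in DMSO after PBS wash, absorbance read at 570 nm. Viability also checked by trypan blue exclusion.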

[4] = test system: Mus musculus; assay: Induction of Nrf2-mediated GCLM gene expression in small intestine of C57BL/6 mouse at 50 mg/kg, po administered as single dose measured after 24 hrs by RT-PCR analysis related to control; format: functional
Outline: (§2)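 Male C57BL/6 mice (7 weeks, AIN 76A diet; n=4) given a single 50 mg/kg oral gavage of compound, sulforaphane, or vehicle (10% DMSO + 10% Cremophor EL + 80% PBS). Small intestine harvested 24 h later; GCLM and NQO1 mRNA measured by TaqMan qRT-PCR with β-actin normalization.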

[5] = test system: Mus musculus; assay: Induction of Nrf2-mediated NQO1 gene expression in small intestine of C57BL/6 mouse at 50 mg/kg, po administered as single dose measured after 24 hrs by RT-PCR analysis related to control; format: functional; outline: as §2

COc1cc(OC)c(C(=O)/C=C/c2cccc(C(F)(F)F)c2)c(OC)c1
fold change (FC) [1]: 0.7 | fold change (FC) [2]: 1.4

COc1ccc(C(=O)/C=C/c2ccccc2C(F)(F)F)c(OC)c1
viability at 24 h [3]: 105% | Activity [4]: Active | fold change (FC) [1]: 4.5 | Activity [5]: Active | fold change (FC) [2]: 5.4

COc1cc(OC)cc(C(=O)/C=C/c2ccccc2C(F)(F)F)c1
viability at 24 h [3]: 87.1% | fold change (FC) [1]: 3.7 | fold change (FC) [2]: 4

COc1cccc(C(=O)/C=C/c2cccc(C(F)(F)F)c2)c1
viability at 24 h [3]: 95.3% | fold change (FC) [1]: 3.5 | fold change (FC) [2]: 4.6

COc1ccc(C(=O)/C=C/c2ccc(C(F)(F)F)cc2)cc1
viability at 24 h [3]: 104% | fold change (FC) [1]: 4.6 | fold change (FC) [2]: 3.5

COc1cccc(OC)c1C(=O)/C=C/c1ccccc1C(F)(F)F
viability at 24 h [3]: 101% | Activity [4]: Active | fold change (FC) [1]: 5.3 | Activity [5]: Active | fold change (FC) [2]: 5.7

COc1ccc(C(=O)/C=C/c2ccccc2C(F)(F)F)cc1OC
fold change (FC) [1]: 2.7 | fold change (FC) [2]: 4.3

COc1ccc(C(=O)/C=C/c2ccccc2[N+](=O)[O-])c(OC)c1OC
fold change (FC) [1]: 3.3 | fold change (FC) [2]: 2.9

COc1cccc(C(=O)/C=C/c2ccc(C(F)(F)F)cc2)c1
fold change (FC) [1]: 3.1 | fold change (FC) [2]: 2.9

COc1ccc(OC)c(C(=O)/C=C/c2ccc(C(F)(F)F)cc2)c1
viability at 24 h [3]: 91.6% | fold change (FC) [1]: 4 | fold change (FC) [2]: 4.1

COc1cccc(OC)c1C(=O)/C=C/c1ccc(C(F)(F)F)cc1
fold change (FC) [1]: 0.6 | fold change (FC) [2]: 1.4

O=C(/C=C/c1ccccc1[N+](=O)[O-])c1ccccc1
fold change (FC) [1]: 1.6 | fold change (FC) [2]: 2.1

COc1cccc(C(=O)/C=C/c2ccccc2C(F)(F)F)c1
viability at 24 h [3]: 96.6% | Activity [4]: Active | fold change (FC) [1]: 4.3 | Activity [5]: Active | fold change (FC) [2]: 5.6

COc1ccc(C(=O)/C=C/c2ccccc2)cc1OC
fold change (FC) [1]: 2.5 | fold change (FC) [2]: 2.3

COc1cc(OC)c(C(=O)/C=C/c2ccccc2C(F)(F)F)c(OC)c1
viability at 24 h [3]: 145% | Activity [4]: Active | fold change (FC) [1]: 4.3 | Activity [5]: Active | fold change (FC) [2]: 4.4

COc1ccc(OC)c(C(=O)/C=C/c2ccccc2C(F)(F)F)c1
fold change (FC) [1]: 2.7 | fold change (FC) [2]: 4.4

COc1ccc(C(=O)/C=C/c2ccccc2[N+](=O)[O-])cc1
viability at 24 h [3]: 93.2% | fold change (FC) [1]: 4.3 | fold change (FC) [2]: 4.6

COc1ccc(C(=O)/C=C/c2ccc(C(F)(F)F)cc2)c(OC)c1
viability at 24 h [3]: 92.6% | fold change (FC) [1]: 4.8 | fold change (FC) [2]: 5

COc1ccc(C(=O)/C=C/c2ccccc2C(F)(F)F)c(OC)c1OC
viability at 24 h [3]: 102% | Activity [4]: Active | fold change (FC) [1]: 4.1 | Activity [5]: Active | fold change (FC) [2]: 5.4

COc1cccc(OC)c1C(=O)/C=C/c1ccccc1
fold change (FC) [1]: 1.9 | fold change (FC) [2]: 2.5

COc1ccccc1C(=O)/C=C/c1ccc(C(F)(F)F)cc1
viability at 24 h [3]: 91% | fold change (FC) [1]: 5.4 | fold change (FC) [2]: 4.3

COc1cc(OC)cc(C(=O)/C=C/c2ccccc2)c1
fold change (FC) [1]: 2.4 | fold change (FC) [2]: 3

COc1ccc(OC)c(C(=O)/C=C/c2ccccc2[N+](=O)[O-])c1
fold change (FC) [1]: 0.7 | fold change (FC) [2]: 1.7

COc1cc(OC)cc(C(=O)/C=C/c2ccccc2[N+](=O)[O-])c1
viability at 24 h [3]: 90.9% | fold change (FC) [1]: 4.1 | fold change (FC) [2]: 3.4

COc1cc(C(=O)/C=C/c2cccc(C(F)(F)F)c2)cc(OC)c1OC
fold change (FC) [1]: 0.8 | fold change (FC) [2]: 1.7

COc1cc(OC)c(C(=O)/C=C/c2ccccc2)c(OC)c1
fold change (FC) [1]: 1.8 | fold change (FC) [2]: 3.1

COc1cccc(OC)c1C(=O)/C=C/c1ccccc1[N+](=O)[O-]
viability at 24 h [3]: 75.8% | fold change (FC) [1]: 3.7 | fold change (FC) [2]: 4.1

O=C(/C=C/c1ccccc1)c1ccccc1
fold change (FC) [1]: 1.8 | fold change (FC) [2]: 0.7

COc1cccc(OC)c1C(=O)/C=C/c1cccc(C(F)(F)F)c1
fold change (FC) [1]: 0.6 | fold change (FC) [2]: 1.8

COc1cc(C(=O)/C=C/c2ccccc2C(F)(F)F)cc(OC)c1OC
fold change (FC) [1]: 3.1 | fold change (FC) [2]: 3

COc1ccc(C(=O)/C=C/c2cccc(C(F)(F)F)c2)c(OC)c1OC
fold change (FC) [1]: 3.2 | fold change (FC) [2]: 3.6

COc1ccc(C(=O)/C=C/c2cccc(C(F)(F)F)c2)cc1
fold change (FC) [1]: 2.8 | fold change (FC) [2]: 2.7

COc1ccc(C(=O)/C=C/c2ccc(C(F)(F)F)cc2)cc1OC
fold change (FC) [1]: 2.7 | fold change (FC) [2]: 3.5

O=C(/C=C/c1cccc(C(F)(F)F)c1)c1ccccc1
fold change (FC) [1]: 2.8 | fold change (FC) [2]: 3.1

COc1cc(C(=O)/C=C/c2ccccc2[N+](=O)[O-])cc(OC)c1OC
fold change (FC) [1]: 0.7 | fold change (FC) [2]: 1.2

COc1cc(OC)cc(C(=O)/C=C/c2cccc(C(F)(F)F)c2)c1
viability at 24 h [3]: 108% | fold change (FC) [1]: 3.9 | fold change (FC) [2]: 3.8

COc1ccc(C(=O)/C=C/c2ccccc2)c(OC)c1
fold change (FC) [1]: 2.8 | fold change (FC) [2]: 2.7

COc1ccc(C(=O)/C=C/c2ccccc2)cc1
fold change (FC) [1]: 2.8 | fold change (FC) [2]: 1.9

COc1cc(C(=O)/C=C/c2ccc(C(F)(F)F)cc2)cc(OC)c1OC
fold change (FC) [1]: 3.7 | fold change (FC) [2]: 4.1

COc1cccc(C(=O)/C=C/c2ccccc2[N+](=O)[O-])c1
fold change (FC) [1]: 2.7 | fold change (FC) [2]: 2.9

COc1ccc(C(=O)/C=C/c2cccc(C(F)(F)F)c2)cc1OC
fold change (FC) [1]: 2.9 | fold change (FC) [2]: 4.1

COc1ccc(C(=O)/C=C/c2ccccc2)c(OC)c1OC
fold change (FC) [1]: 2.4 | fold change (FC) [2]: 2.4

COc1ccccc1C(=O)/C=C/c1cccc(C(F)(F)F)c1
fold change (FC) [1]: 2.9 | fold change (FC) [2]: 3.9

COc1ccc(C(=O)/C=C/c2ccccc2C(F)(F)F)cc1
viability at 24 h [3]: 96% | Activity [4]: Active | fold change (FC) [1]: 4.6 | Activity [5]: Active | fold change (FC) [2]: 5.4

COc1ccc(OC)c(C(=O)/C=C/c2ccccc2)c1
fold change (FC) [1]: 2.6 | fold change (FC) [2]: 3

COc1ccc(C(=O)/C=C/c2ccccc2[N+](=O)[O-])c(OC)c1
fold change (FC) [1]: 3.3 | fold change (FC) [2]: 2.7

COc1cccc(C(=O)/C=C/c2ccccc2)c1
fold change (FC) [1]: 2.4 | fold change (FC) [2]: 1.5

COc1ccc(C(=O)/C=C/c2ccc(C(F)(F)F)cc2)c(OC)c1OC
viability at 24 h [3]: 100% | fold change (FC) [1]: 3.9 | fold change (FC) [2]: 4.1

COc1ccc(C(=O)/C=C/c2cccc(C(F)(F)F)c2)c(OC)c1
fold change (FC) [1]: 4 | fold change (FC) [2]: 4.6

COc1ccccc1C(=O)/C=C/c1ccccc1
fold change (FC) [1]: 3.2 | fold change (FC) [2]: 3.6

O=C(/C=C/c1ccc(C(F)(F)F)cc1)c1ccccc1
fold change (FC) [1]: 2.9 | fold change (FC) [2]: 3.1

C[S+]([O-])CCCCN=C=S (stereo not drawn) [SULFORAPHANE]
viability at 24 h [3]: 97.3% | Activity [4]: Active | fold change (FC) [1]: 3.6 | Activity [5]: Active | fold change (FC) [2]: 2.7

COc1ccc(C(=O)/C=C/c2ccccc2[N+](=O)[O-])cc1OC
fold change (FC) [1]: 2.7 | fold change (FC) [2]: 2.3

COc1ccc(OC)c(C(=O)/C=C/c2cccc(C(F)(F)F)c2)c1
fold change (FC) [1]: 0.8 | fold change (FC) [2]: 1.8

COc1cc(OC)c(C(=O)/C=C/c2ccc(C(F)(F)F)cc2)c(OC)c1
fold change (FC) [1]: 2.4 | fold change (FC) [2]: 2.4

COc1ccccc1C(=O)/C=C/c1ccccc1[N+](=O)[O-]
fold change (FC) [1]: 1.4 | fold change (FC) [2]: 1.9

COc1cc(OC)c(C(=O)/C=C/c2ccccc2[N+](=O)[O-])c(OC)c1
fold change (FC) [1]: 2 | fold change (FC) [2]: 2.6

COc1cc(C(=O)/C=C/c2ccccc2)cc(OC)c1OC
fold change (FC) [1]: 0.7 | fold change (FC) [2]: 0.7

O=C(/C=C/c1ccccc1C(F)(F)F)c1ccccc1
viability at 24 h [3]: 145% | Activity [4]: Active | fold change (FC) [1]: 5.3 | Activity [5]: Active | fold change (FC) [2]: 5
